Data: ChEMBL document CHEMBL1154352, “Toll-like receptor 7 selective synthetic oligoribonucleotide agonists: synthesis and structure-activity relationship studies” (J Med Chem, 2009)
Calls of active or inactive are those of the source. The calls are words filed in the database; no cut-off is given here.

Legend:
[1] = biological target: Toll-like receptor 3 (Homo sapiens) (UniProt O15455); assay: Activation of human TLR3 expressed in HEK293 assessed as induction of NF-kappaB activity reporter gene assay; type: cell-based
Toll-like receptor 3 (Homo sapiens), sequence (O15455 whole entry): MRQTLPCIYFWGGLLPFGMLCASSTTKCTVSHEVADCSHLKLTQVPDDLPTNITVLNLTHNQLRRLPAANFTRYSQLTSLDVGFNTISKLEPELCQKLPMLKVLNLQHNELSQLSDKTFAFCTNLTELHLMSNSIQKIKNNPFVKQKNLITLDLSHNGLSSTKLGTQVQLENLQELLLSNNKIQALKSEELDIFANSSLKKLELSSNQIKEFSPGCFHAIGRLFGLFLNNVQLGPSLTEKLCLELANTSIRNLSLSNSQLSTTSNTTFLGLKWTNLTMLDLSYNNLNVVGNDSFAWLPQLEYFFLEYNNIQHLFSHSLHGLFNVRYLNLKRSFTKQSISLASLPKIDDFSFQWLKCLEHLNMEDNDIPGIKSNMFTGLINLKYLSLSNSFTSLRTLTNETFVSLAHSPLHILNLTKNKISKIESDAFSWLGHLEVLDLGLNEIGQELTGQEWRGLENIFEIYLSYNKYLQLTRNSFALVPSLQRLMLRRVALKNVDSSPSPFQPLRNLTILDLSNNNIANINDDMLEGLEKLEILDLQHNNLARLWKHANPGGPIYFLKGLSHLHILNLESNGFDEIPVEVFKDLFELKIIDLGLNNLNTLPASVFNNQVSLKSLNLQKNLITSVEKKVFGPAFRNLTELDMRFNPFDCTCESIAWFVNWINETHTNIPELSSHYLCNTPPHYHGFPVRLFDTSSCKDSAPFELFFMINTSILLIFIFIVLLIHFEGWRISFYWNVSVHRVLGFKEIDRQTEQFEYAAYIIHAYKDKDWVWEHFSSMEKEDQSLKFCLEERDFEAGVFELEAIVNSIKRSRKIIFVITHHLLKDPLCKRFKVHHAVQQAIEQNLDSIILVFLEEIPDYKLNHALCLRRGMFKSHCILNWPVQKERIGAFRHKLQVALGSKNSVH

[2] = system: PBMC; assay: Immunomodulatory activity in human PBMC assessed as induction of IL12 at 100 ug/ml after 24 hrs; type: functional, cell-based
In short: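 Human PBMCs plated at 5 × 10^6 cells/mL; compounds dissolved in PBS added at various concentrations, 37 °C for 24 h. Supernatant cytokines/chemokines quantified with human Luminex multiplex kit.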

[3] = organism: Homo sapiens; assay: Ratio of human TLR7 activity to human TLR8 activity
In short: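 TLR7/TLR8 ratio computed from fold NF-κB (SEAP reporter) activation in HEK293 cells stably expressing human TLR7 versus TLR8, compounds at 50 μg/mL, 18 h exposure; representative of three independent experiments.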

[4] = biological target: T1, Toll-like receptor 8 (Homo sapiens) (UniProt Q9NR97); assay: Activation of human TLR8 expressed in HEK293XL assessed as fold induction of NF-kappaB activity at 50 ug/ml after 18 hrs by reporter gene assay relative to control
T1 sequence (whole entry): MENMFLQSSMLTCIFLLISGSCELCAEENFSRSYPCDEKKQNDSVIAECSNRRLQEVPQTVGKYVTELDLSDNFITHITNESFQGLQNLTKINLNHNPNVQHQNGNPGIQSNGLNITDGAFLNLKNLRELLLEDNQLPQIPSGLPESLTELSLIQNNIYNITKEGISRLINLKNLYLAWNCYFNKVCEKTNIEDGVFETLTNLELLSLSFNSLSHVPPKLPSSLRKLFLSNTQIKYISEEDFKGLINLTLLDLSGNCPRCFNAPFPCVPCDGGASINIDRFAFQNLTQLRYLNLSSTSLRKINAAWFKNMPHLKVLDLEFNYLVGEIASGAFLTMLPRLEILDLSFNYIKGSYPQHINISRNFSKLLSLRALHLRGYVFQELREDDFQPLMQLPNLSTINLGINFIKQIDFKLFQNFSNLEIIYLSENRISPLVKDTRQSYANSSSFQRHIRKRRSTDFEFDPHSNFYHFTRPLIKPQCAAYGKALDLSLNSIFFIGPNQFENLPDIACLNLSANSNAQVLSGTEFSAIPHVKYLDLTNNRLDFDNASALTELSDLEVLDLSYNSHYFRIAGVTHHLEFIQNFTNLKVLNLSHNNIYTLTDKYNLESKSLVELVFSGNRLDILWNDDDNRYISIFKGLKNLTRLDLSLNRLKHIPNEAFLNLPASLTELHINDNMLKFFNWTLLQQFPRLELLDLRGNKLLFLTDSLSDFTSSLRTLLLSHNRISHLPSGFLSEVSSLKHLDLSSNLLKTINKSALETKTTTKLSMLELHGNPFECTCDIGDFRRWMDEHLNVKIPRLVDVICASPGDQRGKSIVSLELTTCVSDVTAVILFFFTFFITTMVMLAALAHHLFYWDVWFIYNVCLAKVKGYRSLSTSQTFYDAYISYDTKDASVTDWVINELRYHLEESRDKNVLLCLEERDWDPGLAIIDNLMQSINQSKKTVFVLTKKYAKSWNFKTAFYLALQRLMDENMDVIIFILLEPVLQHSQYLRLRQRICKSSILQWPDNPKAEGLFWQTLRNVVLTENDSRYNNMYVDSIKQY
In short: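 HEK293 cells stably expressing human TLR7 or TLR8, transiently transfected with SEAP reporter plasmid; medium replaced, SIMRA compounds added, 18 h incubation. Supernatant SEAP measured by QuantiBlue; expressed as fold increase in NF-κB activity over PBS control. Tabulated data at 50 μg/mL, representative of three independent experiments.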

[5] = Metabolic stability in human serum assessed as full length product remaining after 10 mins by HPLC; type: ADME, cell-free; conditions: read-out: Stability
In short: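 About 0.5 A260 units compound in 1% human serum in PBS, 37 °C; aliquot taken at 10 min, analysed by anion-exchange HPLC for percent intact full-length product.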

[6] = system: PBMC; assay: Immunomodulatory activity in human PBMC assessed as induction of IFN-alpha at 100 ug/ml after 24 hrs
[7] = system: Splenocyte; assay: Immunomodulatory activity in C57BL/6 mouse splenocytes bearing TLR7 receptor assessed as IL12 release at 100 ug/ml after 24 hrs by ELISA; type: functional, cell-based
In short: (§1)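 C57BL/6 splenocytes in RPMI 1640 with 10% FBS, penicillin/streptomycin, 2 mM L-glutamine, plated at 5 × 10^6 cells/mL; compounds in PBS added, 37 °C for 24 h. Supernatant IL-12 and IL-6 by ELISA; representative of three independent experiments.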

[8] = system: Splenocyte; assay: Immunomodulatory activity in C57BL/6 mouse splenocytes bearing TLR7 receptor assessed as IL6 release at 100 ug/ml after 24 hrs by ELISA; type: functional, cell-based; in short: as §1

| SMILES | Activity [1] | Activity [2] | Ratio [3] | fold change (FC) [4] | remaining at 10 min [5] | IFN-alpha [6] | Activity [7] | Activity [8] | Activity [3] |
| --- | --- | --- | --- | --- | --- | --- | --- | --- | --- |
| Nc1ccn([C@@H]2O[C@H](COP(=O)(S)O[C@H]3[C@@H](O)[C@H](n4cnc5c(=O)[nH]c(N)nc54)O[C@@H]3COP(=O)(S)O[C@H]3[C@@H](O)[C@H](n4ccc(=O)[nH]c4=O)O[C@@H]3COP(=O)(S)OCCCO)[C@@H](OP(=O)(S)OC[C@H]3O[C@@H](n4ccc(=O)[nH]c4=O)[C@H](O)[C@@H]3OP(=O)(S)OC[C@H]3O[C@@H](n4cnc5c(=O)[nH]c(N)nc54)[C@H](O)[C@@H]3OP(=O)(S)OC[C@H]3O[C@@H](n4ccc(N)nc4=O)[C@H](O)[C@@H]3OP(=O)(S)OC[C@H]3O[C@@H](n4ccc(=O)[nH]c4=O)[C@H](O)[C@@H]3OP(=O)(S)OC[C@H]3O[C@@H](n4ccc(=O)[nH]c4=O)[C@H](O)[C@@H]3OP(=O)(S)OC[C@H]3O[C@@H](n4cnc5c(=O)[nH]c(N)nc54)[C@H](O)[C@@H]3OP(=O)(S)OC[C@H]3O[C@@H](n4ccc(=O)[nH]c4=O)[C@H](O)[C@@H]3OP(=O)(S)OC[C@H]3O[C@@H](n4cnc5c(=O)[nH]c(N)nc54)[C@H](O)[C@@H]3OP(=O)(S)OCC(O)COP(=O)(S)O[C@H]3[C@@H](O)[C@H](n4cnc5c(=O)[nH]c(N)nc54)O[C@@H]3COP(=O)(S)O[C@H]3[C@@H](O)[C@H](n4ccc(=O)[nH]c4=O)O[C@@H]3COP(=O)(S)O[C@H]3[C@@H](O)[C@H](n4cnc5c(=O)[nH]c(N)nc54)O[C@@H]3COP(=O)(S)O[C@H]3[C@@H](O)[C@H](n4ccc(=O)[nH]c4=O)O[C@@H]3COP(=O)(S)O[C@H]3[C@@H](O)[C@H](n4ccc(=O)[nH]c4=O)O[C@@H]3COP(=O)(S)O[C@H]3[C@@H](O)[C@H](n4ccc(N)nc4=O)O[C@@H]3COP(=O)(S)O[C@H]3[C@@H](O)[C@H](n4cnc5c(=O)[nH]c(N)nc54)O[C@@H]3COP(=O)(S)O[C@H]3[C@@H](O)[C@H](n4ccc(=O)[nH]c4=O)O[C@@H]3COP(=O)(S)O[C@H]3[C@@H](O)[C@H](n4ccc(N)nc4=O)O[C@@H]3COP(=O)(S)O[C@H]3[C@@H](O)[C@H](n4cnc5c(=O)[nH]c(N)nc54)O[C@@H]3COP(=O)(S)O[C@H]3[C@@H](O)[C@H](n4ccc(=O)[nH]c4=O)O[C@@H]3COP(=O)(S)OCCCO)[C@H]2O)c(=O)n1 (some centres undefined) | inactive | 715 pg/mL | 0.1 | 9.2 | 78% | 81.6 pg/mL |  |  |  |
| Nc1ccn([C@@H]2O[C@H](COP(O)(=S)O[C@H]3[C@@H](O)[C@H](n4ccc(=O)[nH]c4=O)O[C@@H]3COP(O)(=S)O[C@H]3[C@@H](O)[C@H](n4ccc(=O)[nH]c4=O)O[C@@H]3COP(O)(=S)O[C@H]3[C@@H](O)[C@H](n4ccc(N)nc4=O)O[C@@H]3COP(O)(=S)O[C@H]3[C@@H](O)[C@H](n4ccc5c(=O)[nH]c(N)nc54)O[C@@H]3COP(O)(=S)O[C@H]3[C@@H](O)[C@H](n4ccc(=O)[nH]c4=O)O[C@@H]3COP(O)(=S)O[C@H]3[C@@H](O)[C@H](n4ccc(N)nc4=O)O[C@@H]3COP(O)(=S)O[C@H]3[C@@H](O)[C@H](n4ccc5c(=O)[nH]c(N)nc54)O[C@@H]3COP(O)(=S)O[C@H]3[C@@H](O)[C@H](n4ccc(=O)[nH]c4=O)O[C@@H]3CO)[C@@H](OP(O)(=S)OC[C@H]3O[C@@H](n4ccc(=O)[nH]c4=O)[C@H](O)[C@@H]3OP(O)(=S)OC[C@H]3O[C@@H](n4ccc5c(=O)[nH]c(N)nc54)[C@H](O)[C@@H]3OP(O)(=S)OCC(O)COP(O)(=S)O[C@H]3[C@@H](O)[C@H](n4ccc5c(=O)[nH]c(N)nc54)O[C@@H]3COP(O)(=S)O[C@H]3[C@@H](O)[C@H](n4ccc(=O)[nH]c4=O)O[C@@H]3COP(O)(=S)O[C@H]3[C@@H](O)[C@H](n4ccc(N)nc4=O)O[C@@H]3COP(O)(=S)O[C@H]3[C@@H](O)[C@H](n4ccc(=O)[nH]c4=O)O[C@@H]3COP(O)(=S)O[C@H]3[C@@H](O)[C@H](n4ccc(=O)[nH]c4=O)O[C@@H]3COP(O)(=S)O[C@H]3[C@@H](O)[C@H](n4ccc(N)nc4=O)O[C@@H]3COP(O)(=S)O[C@H]3[C@@H](O)[C@H](n4ccc5c(=O)[nH]c(N)nc54)O[C@@H]3COP(O)(=S)O[C@H]3[C@@H](O)[C@H](n4ccc(=O)[nH]c4=O)O[C@@H]3COP(O)(=S)O[C@H]3[C@@H](O)[C@H](n4ccc(N)nc4=O)O[C@@H]3COP(O)(=S)O[C@H]3[C@@H](O)[C@H](n4ccc5c(=O)[nH]c(N)nc54)O[C@@H]3COP(O)(=S)O[C@H]3[C@@H](O)[C@H](n4ccc(=O)[nH]c4=O)O[C@@H]3CO)[C@H]2O)c(=O)n1 (some centres undefined) | inactive | 1110 pg/mL | 3.4 | 4.7 |  | 385 pg/mL | Active | Active |  |
| Nc1ncnc2c1ncn2[C@@H]1O[C@H](CO)[C@@H](OP(=O)(S)OC[C@H]2O[C@@H](n3cnc4c(N)ncnc43)[C@H](O)[C@@H]2OP(=O)(S)OC[C@H]2O[C@@H](n3cnc4c(N)ncnc43)[C@H](O)[C@@H]2OP(=O)(S)OC[C@H]2O[C@@H](n3cnc4c(N)ncnc43)[C@H](O)[C@@H]2OP(=O)(S)OC[C@H]2O[C@@H](n3cnc4c(N)ncnc43)[C@H](O)[C@@H]2OP(=O)(S)OC[C@H]2O[C@@H](n3cnc4c(N)ncnc43)[C@H](O)[C@@H]2OP(=O)(S)OC[C@H]2O[C@@H](n3cnc4c(N)ncnc43)[C@H](O)[C@@H]2OP(=O)(S)OC[C@H]2O[C@@H](n3cnc4c(N)ncnc43)[C@H](O)[C@@H]2OP(=O)(S)OC[C@H]2O[C@@H](n3cnc4c(N)ncnc43)[C@H](O)[C@@H]2OP(=O)(S)OC[C@H]2O[C@@H](n3cnc4c(N)ncnc43)[C@H](O)[C@@H]2OP(=O)(S)OC[C@H]2O[C@@H](n3cnc4c(N)ncnc43)[C@H](O)[C@@H]2OP(=O)(S)OCC(O)COP(=O)(S)O[C@H]2[C@@H](O)[C@H](n3cnc4c(N)ncnc43)O[C@@H]2COP(=O)(S)O[C@H]2[C@@H](O)[C@H](n3cnc4c(N)ncnc43)O[C@@H]2COP(=O)(S)O[C@H]2[C@@H](O)[C@H](n3cnc4c(N)ncnc43)O[C@@H]2COP(=O)(S)O[C@H]2[C@@H](O)[C@H](n3cnc4c(N)ncnc43)O[C@@H]2COP(=O)(S)O[C@H]2[C@@H](O)[C@H](n3cnc4c(N)ncnc43)O[C@@H]2COP(=O)(S)O[C@H]2[C@@H](O)[C@H](n3cnc4c(N)ncnc43)O[C@@H]2COP(=O)(S)O[C@H]2[C@@H](O)[C@H](n3cnc4c(N)ncnc43)O[C@@H]2COP(=O)(S)O[C@H]2[C@@H](O)[C@H](n3cnc4c(N)ncnc43)O[C@@H]2COP(=O)(S)O[C@H]2[C@@H](O)[C@H](n3cnc4c(N)ncnc43)O[C@@H]2COP(=O)(S)O[C@H]2[C@@H](O)[C@H](n3cnc4c(N)ncnc43)O[C@@H]2COP(=O)(S)O[C@H]2[C@@H](O)[C@H](n3cnc4c(N)ncnc43)O[C@@H]2CO)[C@H]1O (some centres undefined) | inactive | 183 pg/mL |  | 0.7 | 92% | 0 pg/mL |  |  | Active |
